Source: publication PMC4847003 (International Journal for Parasitology: Drugs and Drug …, 2015)
Where a name gives a salt, the structure may show the parent alone. Read-outs that look alike come from different tables or passages of the source.

How the values were obtained:
[1] = system: 3T3 host cells; assay: Host cell number in the same well of the amastigote image-based assay; design: species or system mouse; conditions: for SI (3T3): 3T3 IC50 or highest dose tested / amastigote IC50
[2] = system: T. cruzi trypomastigotes; assay: Trypomastigote viability assay; format: cell-based, Trypanosoma cruzi Tulahuen strain; conditions: for activity against the trypomastigote: Malaria Box retest; for IC50: read-out: IC50 T. cruzi Trypomastigote (μM ± SD)
[3] = system: HEK293 cells; assay: HEK293 viability assay; format: cell-based, human; conditions: for IC50: read-out: IC50 HEK293 (μM ± SD); for Selectivity (SI) of T. cruzi amastigotes to HEK293 cells: based on solid samples
[4] = system: Trypanosoma cruzi amastigotes; assay: Image-based T. cruzi amastigote assay in 3T3 fibroblasts, 48 h compound exposure; format: cell-based, Trypanosoma cruzi Tulahuen strain; conditions: Fibroblast
[5] = Host cell number in the same well of the amastigote image-based assay; design: species or system mouse; conditions: mouse, 3T3 host cells infected with T. cruzi
[6] = system: 3T3 cells; assay: Activity against sub-confluent 3T3 cells; format: cell-based, mouse; conditions: at 73 μM, seeding density of 1000 cells per well
Procedure, shortened: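 3T3 cells seeded at 1000 to 62 cells/well in collagen-coated 384-well plates and grown 48 h. Wells were washed twice and refilled with growth medium. A test-compound dose series was added in duplicate per density, with 30 μM puromycin (positive) and 0.37% DMSO (negative) controls. After a further 48 h, 70 μM final resazurin was added. […] Averaged over duplicate experiments.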

[7] = system: T. cruzi amastigotes; assay: Residual amastigotes following compound treatment, 48 and 72 h image-based assay; format: cell-based, Trypanosoma cruzi Tulahuen strain; conditions: for IC50 / Emax at 18 µM: Trypanosoma cruzi; for IC50: read-out: IC50 value against T. cruzi amastigotes; for Emax at 18 µM: read-out: % of infections removed at Emax concentration
Procedure, shortened: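 3T3 fibroblasts seeded at 1 × 10³ cells/well in collagen-coated 384-well plates, then infected with T. cruzi trypomastigotes. Free parasites were washed off with PBS after 24 h. Test compound was given as a dose series, pre-diluted 1:21 in water, for 48 or 72 h. Cells were fixed in 4% paraformaldehyde and stained with Hoechst in 0.1% Triton X-100. Residual intracellular spots at the Emax concentration were scored, including by eye.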

[8] = system: Tulahuen strain parasites in U2OS cells; conditions: 96 h treatment, high concentrations; ref Moraes et al., 2014; cited from earlier work
[9] = system: Y strain infection; conditions: ref Moraes et al., 2014, cited from earlier work
[10] = read-out: 3T3 % activity highest dose, at 9.2 μM, DMSO sample
[11] = solid sample, 48 h, 2 independent experiments
[12] = read-out: IC50 value against T. cruzi amastigotes, Malaria Box primary screening
[13] = read-out: T. cruzi amastigote IC50 (μM ± SD), Malaria Box sample stored in 100% DMSO, two independent experiments
[14] = Trypanosoma cruzi, read-out: T. cruzi Trypomastigote % activity at highest dose

O=C(Nc1nc(-c2ccccn2)cs1)c1ccccc1Br [MMV665909]
cytotoxicity [1, 10]: 35% | cytotoxicity ([1]; read-out: 3T3 % activity highest dose, at 73.3 μM, solid sample): 44% | activity against the trypomastigote [2]: active against the trypomastigote life cycle form | IC50 ([2]; Malaria Box DMSO sample): 1.08 ± 0.01 µM | IC50 ([2]; Malaria Box solid sample): 1.05 ± 0.13 µM | IC50 [3, 11]: 1.97 ± 0.65 µM

CC1CS(=O)(=O)CCN1/N=C/c1ccc([N+](=O)[O-])o1 (stereo not drawn) [Nifurtimox, nifurtimox]
IC50 [4, 12]: 0.764 µM | IC50 [4, 13]: 0.59 ± 0.1 µM | cytotoxicity at 48 h, 153.1 µM [5]: 32% | SI (3T3) ([1]; based on solid samples): > 231.8 | SI (3T3) ([1]; solid sample): >157.41 | activity against host cells ([1]; Malaria Box primary screening): no corresponding activity against host cells | Selectivity (SI) of T. cruzi amastigotes to HEK293 cells [3]: > 251.1

CCOc1cccc2sc(N(Cc3cccnc3)C(=O)C3CCCCC3)nc12 [MMV001230]
SI (3T3) ([1]; based on solid samples): > 87.26 | Selectivity (SI) of T. cruzi amastigotes to HEK293 cells [3]: > 94.52

O=C(NC(c1ccccc1)c1ccc2cccnc2c1O)c1ccccc1 (stereo not drawn) [MMV666080]
SI (3T3) ([1]; based on solid samples): > 25.77 | cytotoxicity [1, 10]: 40% | cytotoxicity ([1]; read-out: 3T3 % activity highest dose, at 36.6 μM, solid sample): 34% | activity against the trypomastigote [2]: active against the trypomastigote life cycle form | IC50 ([2]; Malaria Box DMSO sample): 0.9 ± 0.06 µM | IC50 ([2]; Malaria Box solid sample): 0.52 ± 0.04 µM | activity / cytotoxicity against HEK293 cells [3]: active against HEK293 cells | IC50 [3, 11]: 2.88 ± 0.9 µM

Cc1cc(C2CCCCC2)n(O)c(=O)c1 [Ciclopirox Olamine, ciclopirox olamine]
cytotoxicity at 48 h, 136.5 µM [5]: 42% | SI (3T3) ([1]; library DMSO stock): >3.54 | SI (3T3) ([1]; solid sample): > 35.0 | activity at 19 µM ([1]; Mus musculus, read-out: Host % activity at highest dose): 53% | IC50 ([3]; Homo sapiens, HEK293, 48 h): 1.4 ± 1.07 µM | Selectivity index (SI) to HEK293 cells ([3]; Table 2 footnote a, solid sample): 0.36 | activity against 3T3 cells [6]: 38%

CC[C@@H]([C@H](C)O)n1ncn(-c2ccc(N3CCN(c4ccc(OC[C@@H]5CO[C@@](Cn6cncn6)(c6ccc(F)cc6F)C5)cc4)CC3)cc2)c1=O [posaconazole, reference compound]
residual amastigotes at the Emax concentration ([7]; Emax of 50 nM, 48 and 72 h (Figure S5)): presence of a small number of amastigotes could be seen | IC50 ([7]; 48 h): 6 ± 0.6 nM | IC50 ([7]; 72 h): 4.9 ± 3.6 nM | parasites reduced by [8]: 93% | reduction of Y strain infection ([9]; 72 h exposure): 84% | reduction of Y strain infection ([9]; exposure to 80 nM for 48 h): approximately 60%

Clc1ccccc1C(c1ccccc1)(c1ccccc1)n1ccnc1 [Clotrimrazole HCl, clotrimazole, reference compound]
residual amastigotes at the Emax concentration ([7]; 48 h incubation, 0.92 µM in Figure S3): amastigotes that appeared to remain

Cc1[nH]c2ccccc2c(=O)c1CC=C(Cl)Cl [MMV665994, 3-(3,3-Dichloro-2-propen-1-yl)-2-methyl-4(1H)-quinolinone]
IC50 [4, 13]: 0.66 ± 0.7 µM | SI (3T3) ([1]; based on solid samples): > 59.59 | inhibition at 87 µM [2, 14]: 52% | Selectivity (SI) of T. cruzi amastigotes to HEK293 cells [3]: > 64.55 | Emax at 18 µM ([7]; 48 h): 97%

COc1ccc(C)c2sc(N(Cc3cccnc3)C(=O)c3ccc(C#N)cc3)nc12 [MMV001241]
SI (3T3) ([1]; based on solid samples): > 31.59 | HEK293 % activity at highest dose ([3]; at 79.4 μM, solid sample): 44% at 79.4 μM | Selectivity (SI) of T. cruzi amastigotes to HEK293 cells [3]: > 34.22

COc1ccccc1N1CCN(C(CNS(=O)(=O)c2ccc(Cl)cc2)c2cccnc2)CC1 (stereo not drawn) [MMV665914, 4-chloro-N-(2-(4-(2-methoxyphenyl)piperazin-1-yl)-2-(pyridin-3yl)ethyl) benzene sulfonamide]
SI (3T3) ([1]; based on solid samples): > 42.37 | cytotoxicity [1, 10]: 25% | Selectivity (SI) of T. cruzi amastigotes to HEK293 cells [3]: > 45.90 | % of infections removed at Emax concentration ([7]; 18 μM, 48 h incubation): 97% | % of parasites removed at Emax concentration ([7]; 18 μM, 72 h incubation): 99%

COc1ccc(C[C@H](N)C(=O)N[C@H]2[C@@H](O)[C@H](n3cnc4c(N(C)C)ncnc43)O[C@@H]2CO)cc1 [Puromycin, puromycin]
IC50 [4, 12]: 2.35 µM | IC50 [4, 13]: 2.54 ± 0.13 µM | SI (3T3) ([1]; based on solid samples): 1.48 | SI (3T3) ([1]; library DMSO stock): 0.97 | SI (3T3) ([1]; solid sample): 1.75 | IC50 ([1]; Mus musculus, read-out: Host IC50 ± stdev, 3T3, run of library DMSO retest): 3040 ± 520 nM | IC50 ([1]; Mus musculus, read-out: Host IC50 ± stdev, 3T3, run of solid sample retest): 2760 ± 690 nM | IC50 ([3]; Homo sapiens, HEK293, 48 h): 0.28 ± 0.04 µM | Selectivity (SI) of T. cruzi amastigotes to HEK293 cells [3]: 0.12

CN(C)c1ccc(Nc2c3ccccc3nc3ccccc23)cc1 [STL088556, N′-(acridin-9-yl)-N,N-dimethylbenzene-1,4-diamine]
activity at 73 µM ([4]; read-out: T. cruzi amastigote % activity): 62% | IC50 [4, 13]: 2.37 ± 1.51 µM | cytotoxicity at 48 h, 9.2 µM [5]: 30% | cytotoxicity at 48 h, 73.3 µM [5]: 62% | inhibition at 10.9 µM [2, 14]: 65% | activity at 79.4 µM ([3]; Homo sapiens, HEK293, read-out: HEK293 % activity at highest dose): 115%

COc1ccc2sc(N(Cc3cccnc3)C(=O)c3ccc(C#N)cc3)nc2c1 [MMV001239, 4-cyano-N-(5-methoxy-1,3-benzothiazol-2-yl)-N-(pyridin-3-ylmethyl)benzamide]
IC50 [4, 13]: 0.86 ± 0.006 µM | cytotoxicity against 3T3 cells [1]: no cytotoxicity detected | SI (3T3) ([1]; based on solid samples): > 20.65 | activity / cytotoxicity against HEK293 cells [3]: no cytotoxicity detected | Selectivity (SI) of T. cruzi amastigotes to HEK293 cells [3]: > 22.37 | % of infections removed at Emax concentration ([7]; 18 μM, 48 h incubation): Ninety | Emax at 18 µM ([7]; 48 h): 90%

CC[C@@]1(O)C(=O)OCc2c1cc1n(c2=O)Cc2cc3ccccc3nc2-1 [Camptothecin, camptothecin]
cytotoxicity at 48 h, 5 µM [5]: 38% | cytotoxicity at 48 h, 16.8 µM [5]: 44% | SI (3T3) ([1]; library DMSO stock): >49.41 | SI (3T3) ([1]; solid sample): >55.56

COc1c(C)c2c(c(O)c1C/C=C(\C)CCC(=O)[O-])C(=O)OC2.[Na+] [Sodium Mycophenolate, sodium mycophenolate]
SI (3T3) ([1]; library DMSO stock): >19.11 | cytotoxicity ([1]; read-out: Host % activity at highest dose, 3T3, at 17.2 μM, library DMSO stock): 30%
